This is a sample that favours compounds with a hit; in the whole collection about 2.4% have one here.
IMP-1 inh-1 – IMP-1 metallo-beta-lactamase inhibitors, primary screen, biochemical, epi-absorbance readout, Pseudomonas aeruginosa enzyme | metallo-beta-lactamase IMP-1 (Pseudomonas aeruginosa) | purified IMP-1, nitrocefin hydrolysis, epi-absorbance fluorescence | inhibition, % at 5.6 µM | actives 0.45% (n = 290,000);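 active = inhibition above the mean plus 3 SD of all compounds in the same screening run, cut at about 4.5% in these data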;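 also: 0% = IMP-1 with DMSO and 100% = DMSO wells lacking enzyme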
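assay system = purified recombinant IMP-1 metallo-beta-lactamase enzyme | schedule = 15 min preincubation plus 25 min reaction at 25 °C | signal = Epi-absorbance fluorescence, 480 nm excitation, 530 nm emission | read-out basis = percent inhibition from optical density relative to buffer-blank wells | controls = IMP-1 with DMSO as 0%, enzyme-free DMSO as 100%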
HGIII-sPLA2 inh – human group III sPLA2 inhibitors, primary screen, biochemical, QFRET, BODIPY PC-A2 liposome substrate; Group 3 secretory phospholipase A2 (Homo sapiens), Q9NZ20; QFRET BODIPY PC-A2 liposome hydrolysis, fluorescence; inhibition, % at 12.2 µM; actives 0.56% (n = 370,000);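 active = inhibition above mean plus 3 SD of compounds lying within the high and low control bounds, cut at about 19% in these data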;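 also: 0% = median of test compound wells and 100% = no enzyme DMSO wells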
PfM18AAP inh-1 – PfM18AAP inhibitors, malaria aminopeptidase, primary screen, biochemical, QFRET, recombinant enzyme | H-Glu-NHMec fluorogenic cleavage | inhibition, % at 7.35 µM | actives 1.2% (n = 290,000) | AID 1822, 2009;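 active = inhibition above the campaign mean inhibition over all tested compounds plus 3 SD, cut at about 28% in these data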;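 also: 0% = plate median of test compound wells and 100% = 2 mM ZnCl2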
VIM-2 inhibitor – VIM-2 metallo-beta-lactamase inhibitors, primary screen, biochemical, epi-absorbance readout, Pseudomonas aeruginosa enzyme. purified VIM-2, nitrocefin hydrolysis, epi-absorbance fluorescence. inhibition, % at 5.6 µM. actives 0.89% (n = 290,000);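 active = inhibition above the mean of all tested compounds plus 3 SD, cutoff set per screening run, cut at about 7.5% in these data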;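 also: red hydrolysis product quenches plate fluorescence so inhibitors raise well fluorescence; 0% = enzyme with DMSO and 100% = DMSO without enzyme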
IMP-1 inh-2 – IMP-1 metallo-beta-lactamase inhibitors, confirmation, selectivity assay for selective VIM-2 inhibitor project, biochemical, epi-absorbance readout, triplicate; shares compounds with VIM-2 inhibitor; purified IMP-1, nitrocefin hydrolysis, epi-absorbance fluorescence; inhibition, % at 5.6 µM; 1,300 tested, under 10 active; AID 1856, 2009; call rule not given here;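 also: 0% = enzyme with vehicle and 100% = vehicle without enzyme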
VIM-2 FRET ctr – VIM-2 inhibitors in FRET format, confirmation, artefact control for selective VIM-2 inhibitor project, biochemical, epi-absorbance artifact exclusion; purified VIM-2, CCF2 FRET substrate hydrolysis; actives 23% (n = 1,300); shares compounds with VIM-2 inhibitor; inhibition, % at 5.6 µM;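 active = inhibition above the mean of all tested compounds plus 3 SD, cut at about 19% in these data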;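 also: 0% = VIM-2 plus DMSO and 100% = no enzyme wells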
TEM-1 counter-1 – TEM-1 serine beta-lactamase inhibitors, counter-screen for VIM-2 inhibitor project, biochemical, epi-absorbance, HTS. shares compounds with VIM-2 inhibitor. Purified TEM-1, nitrocefin hydrolysis, epi-absorbance fluorescence. inhibition, % at 5.6 µM. actives 3% (n = 1,300). AID 1866, 2009;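 active = inhibition above that campaign's mean inhibition plus 3 SD, cut at about 0.46% in these data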;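 also: 0% = TEM-1 with DMSO and 100% = TEM-1 with 100 µM potassium clavulanate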
Target sequence (P62593 whole entry, looked up): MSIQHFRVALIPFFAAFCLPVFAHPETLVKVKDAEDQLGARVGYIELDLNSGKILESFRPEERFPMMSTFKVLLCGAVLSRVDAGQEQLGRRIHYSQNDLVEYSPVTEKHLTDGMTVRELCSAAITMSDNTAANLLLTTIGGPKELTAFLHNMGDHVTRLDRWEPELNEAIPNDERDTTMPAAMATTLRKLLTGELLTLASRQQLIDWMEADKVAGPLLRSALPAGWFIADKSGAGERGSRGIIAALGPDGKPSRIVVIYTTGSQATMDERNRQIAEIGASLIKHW
VIM-2 confirm 2 – VIM-2 metallo-beta-lactamase inhibitors, confirmation, biochemical, epi-absorbance, hits shared with IMP-1 screen | shares compounds with VIM-2 inhibitor | purified VIM-2, nitrocefin hydrolysis | inhibition, % at 5.6 µM | actives 96% (n = 1,300);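 active = inhibition of the VIM-2 beta-lactamase enzyme above about 11% from the earlier first-round screen, limit read from the data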;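 also: 0% = VIM-2 with DMSO and 100% = buffer wells without enzyme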
VIM-2 inh confirm – P. aeruginosa VIM-2 enzyme inhibition – biochemical, epi-absorbance, HTS, confirmation; purified VIM-2 enzyme, nitrocefin absorbance; AID 1860, 2009; shares compounds with IMP-1 inh-1; inhibition, % at 5.6 µM; actives 73% (n = 200); in the data active = inhibition above about 8%;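 also: 0% = enzyme with vehicle and 100% = no enzyme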
TEM-1 counter-2 – Serine beta-lactamase TEM-1 inhibition, biochemical epi-absorbance counter-screen for IMP-1/VIM-2 inhibitor program; inhibition, % at 5.6 µM; TEM-1 beta-lactamase, nitrocefin absorbance inhibition; shares compounds with IMP-1 inh-1; AID 2184, 2009; actives 50% (n = 200); in the data active = inhibition above about 0.66%
IMP-1 confirm – IMP-1 metallo-beta-lactamase inhibitors, confirmation, biochemical, epi-absorbance, hits shared with VIM-2 screen | actives 60% (n = 200) | purified IMP-1 enzyme, absorbance substrate hydrolysis | shares compounds with IMP-1 inh-1 | inhibition, % at 5.6 µM | AID 2189, 2009; in the data active = inhibition above about 4.9%;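 also: 0% = enzyme with vehicle and 100% = vehicle without enzyme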
PfM18AAP inh-2 – PfM18AAP inhibitors, malaria aminopeptidase, confirmation, biochemical, QFRET, recombinant enzyme, triplicate; H-Glu-NHMec fluorogenic cleavage; AID 2170, 2009; shares compounds with PfM18AAP inh-1; inhibition, % at 7.35 µM; actives 28% (n = 2,400);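 active = mean inhibition over replicate wells above the hit cutoff set for the earlier primary screen, cut at about 29% in these data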;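 also: 0% = median of test compound wells and 100% = 2 mM ZnCl2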
CTSL1 confirm – cathepsin L1 inhibitors, retest, confirmation, counter-screen for PFM18AAP inhibitor project, biochemical, QFRET, triplicate | shares compounds with PfM18AAP inh-1 | purified cathepsin L1, Z-Leu-Arg-MCA fluorescence | inhibition, % at 5.96 µM | 2,400 tested, under 10 active;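 active = average inhibition across replicates above the hit cutoff set in the earlier primary screen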;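 also: 0% = median of test compound wells and 100% = Z-Phe-Ala-diazomethylketone 1 µM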
Target sequence (P07711 whole entry, looked up): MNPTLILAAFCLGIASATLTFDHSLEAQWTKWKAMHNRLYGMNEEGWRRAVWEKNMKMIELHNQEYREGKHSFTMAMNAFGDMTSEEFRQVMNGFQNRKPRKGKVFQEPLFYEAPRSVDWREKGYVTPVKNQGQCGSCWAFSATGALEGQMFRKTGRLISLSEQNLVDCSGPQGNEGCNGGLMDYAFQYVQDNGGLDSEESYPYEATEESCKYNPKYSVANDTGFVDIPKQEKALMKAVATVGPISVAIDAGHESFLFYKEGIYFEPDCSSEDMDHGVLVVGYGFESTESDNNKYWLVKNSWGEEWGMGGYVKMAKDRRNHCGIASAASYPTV
Numbers without * were called inactive.

For O=c1cc(C(F)(F)F)c2cc3c4c(c2o1)CCCN4CCC3 the results were IMP-1 inh-1 7.8*, HGIII-sPLA2 inh -53, PfM18AAP inh-1 -4, VIM-2 inhibitor 8.5*, VIM-2 inh confirm 35*, TEM-1 counter-2 52* and IMP-1 confirm 26*.
`CN1C(=O)CN=C(c2ccc(Cl)cc2)c2cc(Cl)ccc21` gave IMP-1 inh-1 0, HGIII-sPLA2 inh -2, PfM18AAP inh-1 3 and VIM-2 inhibitor 0.
CC(C)(C)n1nnnc1C1CN=C(c2ccccc2)c2ccccc2N1 (stereo unspecified) was read as HGIII-sPLA2 inh 1.
O=C(O)c1cc(S(=O)(=O)N2CC3CC(C2)c2cccc(=O)n2C3)ccc1F (stereo unspecified) was read as HGIII-sPLA2 inh -9.
For CC1(C)Cc2c(sc3c2C(=O)NC(c2cccnc2)N3)CO1 (stereo unspecified) the results were IMP-1 inh-1 -2, HGIII-sPLA2 inh -2, PfM18AAP inh-1 -7 and VIM-2 inhibitor 1.
`CCN1CCN(Cc2cc3c(cc2[N+](=O)[O-])OCO3)CC1` gave IMP-1 inh-1 0, HGIII-sPLA2 inh 5, PfM18AAP inh-1 48*, VIM-2 inhibitor 1, PfM18AAP inh-2 5 and CTSL1 confirm -2.
For Nc1ccc2ccc3cccc[n+]3c2c1 the results were IMP-1 inh-1 26*, HGIII-sPLA2 inh -181, PfM18AAP inh-1 5, VIM-2 inhibitor 25*, VIM-2 inh confirm 35*, TEM-1 counter-2 40* and IMP-1 confirm 24*.
Screening CN1CN(c2ccccc2)C2(CCN(CCCSc3ccccc3NC(=O)/C=C/c3ccccc3)CC2)C1=O returned HGIII-sPLA2 inh -13.
For O=c1[nH]sc2cc(F)ccc12 the results were IMP-1 inh-1 -2, HGIII-sPLA2 inh -1, PfM18AAP inh-1 58*, VIM-2 inhibitor -1, PfM18AAP inh-2 37* and CTSL1 confirm 0.
For O=[N+]([O-])c1ccc(N2CCCCCC2)c2nonc12 the results were IMP-1 inh-1 15*, HGIII-sPLA2 inh -164, PfM18AAP inh-1 6, VIM-2 inhibitor 13*, VIM-2 inh confirm 19*, TEM-1 counter-2 22* and IMP-1 confirm 16*.
`O=C1CCCN1c1ccc(S(=O)(=O)O)cc1` (tested in a mixture with another compound) gave IMP-1 inh-1 -5, HGIII-sPLA2 inh -3, PfM18AAP inh-1 80*, VIM-2 inhibitor -4, PfM18AAP inh-2 79* and CTSL1 confirm -4.
For Cc1cc(N2CCNC[C@@H]2C)ccc1N1CCN[C@H](C)C1 the results were HGIII-sPLA2 inh 0.
For O=c1[nH]c(=S)n(-c2ccccc2Cl)c(O)c1C=NCCN1CCNCC1 the results were IMP-1 inh-1 -2, HGIII-sPLA2 inh 13, PfM18AAP inh-1 -9 and VIM-2 inhibitor -2.
COc1cccc(C(=O)NCCN2CCC3(CC2)C(=O)NCN3c2ccccc2)c1 was read as HGIII-sPLA2 inh 7.
`NS(=O)(=O)c1ccc(N=Nc2c(O)[nH]c(=S)[nH]c2=O)cc1` gave IMP-1 inh-1 -3, HGIII-sPLA2 inh 14, PfM18AAP inh-1 32*, VIM-2 inhibitor -1, PfM18AAP inh-2 11 and CTSL1 confirm 14.
Screening COc1ccc(Cc2cn(C)c(N)n2)cc1 returned HGIII-sPLA2 inh 7.
Screening CN1CCc2cc3c(c4c2C1Cc1ccccc1-4)OCO3 (stereo unspecified) returned IMP-1 inh-1 3, HGIII-sPLA2 inh -4, PfM18AAP inh-1 50*, VIM-2 inhibitor 19*, IMP-1 inh-2 -3, VIM-2 FRET ctr -7, TEM-1 counter-1 -5, VIM-2 confirm 2 11*, PfM18AAP inh-2 5 and CTSL1 confirm 46*.
Screening O=C(c1ccccc1)N1CCC2(CC1)OCCO2 returned IMP-1 inh-1 -2, HGIII-sPLA2 inh 0, PfM18AAP inh-1 5 and VIM-2 inhibitor -2.
Screening CCCCn1c(N)c(C(=O)NCCN2CCOCC2)c2nc3ccccc3nc21 returned IMP-1 inh-1 -5, HGIII-sPLA2 inh -7, PfM18AAP inh-1 15 and VIM-2 inhibitor 4.
`O=C(NC1(C(F)(F)F)Oc2ccccc2O1)N1CCC2(CC1)OCCO2` gave IMP-1 inh-1 -2, HGIII-sPLA2 inh -1, PfM18AAP inh-1 71*, VIM-2 inhibitor -4, PfM18AAP inh-2 68* and CTSL1 confirm -9.
`Cc1cc(O)c2c(c1)C(=O)[C@@]13C(=C2O)C(=O)[C@H]2C(O)[C@@H]1[C@H]1C(O)[C@@H]3C(=O)C3=C(O)c4c(O)cc(C)cc4C(=O)[C@@]312` (stereo partly specified) gave HGIII-sPLA2 inh 11.
